ChEMBL document CHEMBL4400528, “Discovery and Optimization of Selective and in Vivo Active Inhibitors of the Lysophosphatidylserine Lipase α/β-Hydrolase Domain-Containing 12 (ABHD12)” (J Med Chem, 2019)
Activity calls are given as the source filed them. The rule behind the calls is not given here.

Key:
[1] = target: T1, Lysophosphatidylserine lipase ABHD12 (Mus musculus) (UniProt Q99LR1); test: Binding affinity to ABHD12 in mouse brain membrane proteome at 0.016 to 10 uM incubated for 45 mins by CuAAC fluorescence dependent gel-based competitive ABPP assay; format: cell membranes
T1 sequence (whole entry): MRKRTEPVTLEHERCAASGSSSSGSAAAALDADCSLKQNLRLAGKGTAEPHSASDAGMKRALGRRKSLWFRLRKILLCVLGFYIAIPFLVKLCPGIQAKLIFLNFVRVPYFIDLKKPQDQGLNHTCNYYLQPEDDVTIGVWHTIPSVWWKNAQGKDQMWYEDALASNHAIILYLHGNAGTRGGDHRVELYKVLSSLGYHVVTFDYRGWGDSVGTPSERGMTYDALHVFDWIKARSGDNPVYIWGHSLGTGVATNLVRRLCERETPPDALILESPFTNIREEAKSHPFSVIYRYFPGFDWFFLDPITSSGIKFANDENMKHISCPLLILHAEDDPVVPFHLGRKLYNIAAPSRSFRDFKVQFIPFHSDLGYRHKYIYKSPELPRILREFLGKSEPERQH
Summary of the method: (§1)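 Mouse brain membrane proteome (1 mg/mL) preincubated with inhibitor for 45 min at 37 °C. Labelled with FP-Rh (1 μM) or JJH350 (2 μM) for 45 min at 37 °C. JJH350 samples were clicked to Rh-N3 (25 μM) by CuAAC for 60 min at room temperature. Read by 10% SDS-PAGE and in-gel fluorescence scanning. Band intensity taken relative to control (100%), and IC50 from log(inhibitor) vs normalized response.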

[2] = target: T2, Lysophosphatidylserine lipase ABHD12 (Mus musculus, UniProt Q99LR1); test: Inhibition of FP-Rh probe binding to ABHD12 in mouse brain membrane proteome incubated for 45 mins by CuAAC fluorescence dependent gel-based competitive ABPP assay; format: cell membranes; summary of the method: as §1
T2 sequence (Q99LR1 whole entry): T1 sequence (whole entry)

[3] = target: T3, Monoacylglycerol lipase ABHD6 (Mus musculus) (UniProt Q8R2Y0); test: Binding affinity to ABHD6 in mouse brain membrane proteome at 0.016 to 10 uM incubated for 45 mins by CuAAC fluorescence dependent gel-based competitive ABPP assay; format: cell membranes; summary of the method: as §1
T3 sequence (whole entry): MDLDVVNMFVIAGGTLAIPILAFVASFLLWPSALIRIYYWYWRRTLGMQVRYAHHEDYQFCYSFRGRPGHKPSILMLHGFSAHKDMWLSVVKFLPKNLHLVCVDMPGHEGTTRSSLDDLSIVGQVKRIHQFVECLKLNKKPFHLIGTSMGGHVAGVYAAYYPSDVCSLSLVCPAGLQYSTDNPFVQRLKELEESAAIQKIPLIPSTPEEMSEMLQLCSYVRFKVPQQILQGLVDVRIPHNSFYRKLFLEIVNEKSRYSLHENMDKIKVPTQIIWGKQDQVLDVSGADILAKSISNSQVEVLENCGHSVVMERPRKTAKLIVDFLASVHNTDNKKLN

[4] = target: T2, Lysophosphatidylserine lipase ABHD12; test: Inhibition of JJH350 binding to ABHD12 in mouse brain membrane proteome incubated for 20 mins by CuAAC fluorescence dependent gel-based competitive ABPP assay; format: cell membranes
Summary of the method: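 Brain membrane fraction (1 mg/mL; DPBS homogenate, 16,000 x g pellet) treated with inhibitor for 20 min at room temperature. JJH350 (2 μM) added for 45 min at 37 °C, then CuAAC with rhodamine-PEG3-azide, CuSO4, TBTA and TCEP for 1 h at room temperature. Run on 10% SDS-PAGE and read by in-gel fluorescence. ABHD12 band normalized to control-treated sample (100%); IC50 from log dose-response fit.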

[5] = target: T4, Lysophosphatidylserine lipase ABHD12 (Homo sapiens) (UniProt Q8N2K0); test: Inhibition of ABHD12 in PMA-differentiated human THP1 cells assessed as increase in TNF-alpha production treated simultaneously with IFN-gamma/LPS for 24 hrs and measured 6 to 24 hrs after stimulation
T4 sequence (whole entry): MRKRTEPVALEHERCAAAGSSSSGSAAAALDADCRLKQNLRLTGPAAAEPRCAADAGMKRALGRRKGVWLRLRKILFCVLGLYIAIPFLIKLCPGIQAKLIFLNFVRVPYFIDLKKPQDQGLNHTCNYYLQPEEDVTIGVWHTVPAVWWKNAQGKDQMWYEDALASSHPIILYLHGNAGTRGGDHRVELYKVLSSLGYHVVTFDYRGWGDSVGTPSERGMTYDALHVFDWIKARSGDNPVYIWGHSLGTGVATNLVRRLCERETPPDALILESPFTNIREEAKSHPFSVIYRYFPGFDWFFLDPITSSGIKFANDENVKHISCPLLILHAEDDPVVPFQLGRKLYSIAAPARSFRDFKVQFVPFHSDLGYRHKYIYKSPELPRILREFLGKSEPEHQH
Summary of the method: (§2)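 THP-1 cells grown in RPMI/10% FBS/0.05 mM 2-mercaptoethanol, plated 2.5×10^6 per well. Treated 24 h with 150 ng/mL PMA, washed, rested 24 h. Polarized to M1 with 20 ng/mL IFN-γ plus 10 pg/mL LPS for 24 h. Compound or DMSO (test 0.1–1 μM) present at every step. Media sampled 6 and 24 h after stimulation; cytokines by MSD V-Plex. Mean ± SEM, four biological experiments.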

[6] = target: T4, Lysophosphatidylserine lipase ABHD12 (Homo sapiens); test: Inhibition of ABHD12 in PMA-differentiated human THP1 cells assessed as increase in IL-1beta production treated simultaneously with IFN-gamma/LPS for 24 hrs and measured 6 to 24 hrs after stimulation; summary of the method: as §2
[7] = target: T4, Lysophosphatidylserine lipase ABHD12 (Homo sapiens); test: Inhibition of ABHD12 in PMA-differentiated human THP1 cells assessed as increase in CCL3 production treated simultaneously with IFN-gamma/LPS for 24 hrs and measured 6 to 24 hrs after stimulation; summary of the method: as §2
[8] = target: T4, Lysophosphatidylserine lipase ABHD12 (Homo sapiens); test: Inhibition of ABHD12 in PMA-differentiated human THP1 cells assessed as increase in CCL4 production treated simultaneously with IFN-gamma/LPS for 24 hrs and measured 6 to 24 hrs after stimulation; summary of the method: as §2
THP-1 = test: Cytotoxicity against human THP1 cells assessed as effect on cell viability at 1 uM after 72 hrs by CellTiter-Glo assay; format: cell-based; settings: thp-1, 72 h
Summary of the method: (§3)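 Cells seeded at 3,000 per well and left 24 h. Compounds then added at 0.1–10 μM final and incubated 72 h. Viability read by CellTiter-Glo luminescence and normalized to vehicle-treated controls.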

HT-1080 = test: Cytotoxicity against human HT1080 cells assessed as effect on cell viability at 1 uM after 72 hrs by CellTiter-Glo assay; format: cell-based; settings: ht-1080, 72 h; summary of the method: as §3
MDA-MB-231 = test: Cytotoxicity against human MDA-MB-231 cells assessed as effect on cell viability at 1 uM after 72 hrs by CellTiter-Glo assay; format: cell-based; settings: mda-mb-231, 72 h; summary of the method: as §3
T98G = test: Cytotoxicity against human T98G cells assessed as effect on cell viability at 1 uM after 72 hrs by CellTiter-Glo assay; format: cell-based; summary of the method: as §3
[9] = Drug level in mouse brain at 30 mg/kg, po; format: ADME, organism-based; settings: in vivo, read-out: Drug uptake
[10] = Drug level in mouse brain at 30 mg/kg, ip; format: ADME, organism-based; settings: in vivo, read-out: Drug uptake
[11] = Toxicity in mouse at 30 mg/kg, po; format: organism-based; settings: in vivo
[12] = Drug level in mouse peripheral regions at 30 mg/kg, po; format: ADME, organism-based; settings: in vivo, read-out: Drug uptake
[13] = Drug level in mouse peripheral regions at 30 mg/kg, ip; format: ADME, organism-based; settings: in vivo, read-out: Drug uptake
[14] = Toxicity in mouse at 30 mg/kg, ip; format: organism-based; settings: in vivo

With C#CCOc1ccc(N2CCN(C(=O)ON3C(=O)C4CN(C(=O)c5ccc(Oc6ccccc6)cc5)CCN4C3=O)CC2)cc1 (stereo not drawn) the Activity [1] was “Active”, the IC50 [2] was 400 nM and the Activity [3] was “Active”.
In the case of FC(F)(F)Oc1ccc(Oc2ccnc(N3CCC(NC(=S)Nc4cccnc4)CC3)c2Cl)c(Cl)c1, the IC50 [4] is reported as 11 nM, the inhibition [5] is reported as “Dose-dependent effect” and the inhibition [6] is reported as “Dose-dependent effect”. The inhibition [7] was “Dose-dependent effect”, the inhibition [8] was “Dose-dependent effect” and the Activity (THP-1) was “Non-Toxic”. The Activity (HT-1080) was “Non-Toxic”, the Activity (MDA-MB-231) was “Non-Toxic” and the Activity (T98G) was “Non-Toxic”. The concentration [9] was 3 to 9 µM, the concentration [10] was 3 to 9 µM and the Activity [11] was “Non-Toxic”. For the same compound, the concentration [12] was 3 to 9 µM, the concentration [13] was 3 to 9 µM and the Activity [14] was “Non-Toxic”.
